Reference: ChEMBL document CHEMBL1687933, “Synthesis and pharmacological evaluation of fluorine-containing D₃ dopamine receptor ligands” (J Med Chem, 2011)

How the values were obtained:
[1] = Partition coefficient, log P of the compound; assay type: physicochemical; conditions: octanol/water
Homo sapiens = species: Homo sapiens; assay: Selectivity ratio of Ki for human D2 receptor to Ki for human D3 receptor
Procedure, shortened: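 Selectivity index is Ki(D2)/Ki(D3). Both Ki values come from [125I]IABN competition on membranes of HEK 293 cells stably expressing the human receptor. Incubation was 60 min at 37°C at pH 7.5, with Cheng–Prusoff correction.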

D(3) dopamine receptor = D(3) dopamine receptor (Homo sapiens, UniProt P35462); assay: Displacement of [125I]-IABN from human D3 receptor transfected in human HEK 293 cells by gamma-counting; assay type: cell-based, HEK293
Procedure, shortened: (§1)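 Nonspecific binding defined with 20 µM (+)-butaclamol. Inhibitor spans 5 log units at two points per decade, in triplicate. Filtration and gamma counting. One-site IC50 converted to Ki by Cheng–Prusoff. At least three independent experiments.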

D(2) dopamine receptor = D(2) dopamine receptor (Homo sapiens, UniProt P14416); assay: Displacement of [125I]-IABN from human D2 receptor transfected in human HEK 293 cells by gamma-counting; assay type: cell-based, HEK293; procedure, shortened: as §1
D(4) dopamine receptor = target: T1, D(4) dopamine receptor (Homo sapiens, UniProt P21917); assay: Binding affinity to human D4 receptor transfected in human HEK293 cells by gamma-counting; assay type: cell-based; procedure, shortened: as §1
T1 sequence (P21917 whole entry): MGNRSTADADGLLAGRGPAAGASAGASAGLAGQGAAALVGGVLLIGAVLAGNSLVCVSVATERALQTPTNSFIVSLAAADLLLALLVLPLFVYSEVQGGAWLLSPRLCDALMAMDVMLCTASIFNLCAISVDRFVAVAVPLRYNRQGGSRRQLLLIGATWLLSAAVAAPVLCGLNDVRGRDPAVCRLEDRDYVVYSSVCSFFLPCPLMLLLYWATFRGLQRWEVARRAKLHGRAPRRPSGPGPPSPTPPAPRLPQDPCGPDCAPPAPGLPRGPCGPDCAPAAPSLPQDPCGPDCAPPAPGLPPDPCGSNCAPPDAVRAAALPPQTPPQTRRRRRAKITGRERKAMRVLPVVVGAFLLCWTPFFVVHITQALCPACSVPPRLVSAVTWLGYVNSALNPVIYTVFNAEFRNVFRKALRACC

[2] = target: Sigma non-opioid intracellular receptor 1 (Cavia porcellus, UniProt Q60492); assay: Displacement of [3H]-pentazocine from guinea pig sigma1 receptor by liquid scintillation counting
Procedure, shortened: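 Guinea pig brain membranes (~300 µg protein) incubated with ~5 nM (+)-[3H]-pentazocine for 90 min at room temperature in Tris-HCl/NaCl/EDTA pH 7.4. […] Filtration and scintillation counting. IC50 taken from a one-site fit.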

Chain of D(2) dopamine receptor (P14416 whole entry): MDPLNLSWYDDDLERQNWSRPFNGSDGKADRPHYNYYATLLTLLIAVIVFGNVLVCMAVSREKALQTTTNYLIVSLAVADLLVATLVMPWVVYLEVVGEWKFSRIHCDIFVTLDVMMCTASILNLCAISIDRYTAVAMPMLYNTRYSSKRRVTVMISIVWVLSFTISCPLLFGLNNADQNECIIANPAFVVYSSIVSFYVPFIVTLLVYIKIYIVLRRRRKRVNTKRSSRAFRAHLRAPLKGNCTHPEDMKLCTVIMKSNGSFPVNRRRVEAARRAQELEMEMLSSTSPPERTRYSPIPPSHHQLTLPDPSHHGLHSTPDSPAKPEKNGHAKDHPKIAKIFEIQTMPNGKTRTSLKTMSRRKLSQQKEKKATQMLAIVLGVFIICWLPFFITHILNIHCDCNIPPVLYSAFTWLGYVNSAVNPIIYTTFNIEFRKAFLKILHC
Chain of D(3) dopamine receptor (P35462 whole entry): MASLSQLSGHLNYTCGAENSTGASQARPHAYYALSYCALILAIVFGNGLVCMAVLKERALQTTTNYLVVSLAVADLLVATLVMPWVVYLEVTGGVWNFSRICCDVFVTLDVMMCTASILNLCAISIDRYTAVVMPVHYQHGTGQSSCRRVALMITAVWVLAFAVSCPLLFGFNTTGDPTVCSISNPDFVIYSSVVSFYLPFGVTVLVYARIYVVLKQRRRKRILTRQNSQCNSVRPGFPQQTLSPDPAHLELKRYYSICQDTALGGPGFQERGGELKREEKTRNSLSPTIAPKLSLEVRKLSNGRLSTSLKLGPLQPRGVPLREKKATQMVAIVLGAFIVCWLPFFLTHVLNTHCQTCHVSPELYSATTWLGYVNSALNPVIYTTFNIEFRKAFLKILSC
Chain of Sigma non-opioid intracellular receptor 1 (Q60492 whole entry): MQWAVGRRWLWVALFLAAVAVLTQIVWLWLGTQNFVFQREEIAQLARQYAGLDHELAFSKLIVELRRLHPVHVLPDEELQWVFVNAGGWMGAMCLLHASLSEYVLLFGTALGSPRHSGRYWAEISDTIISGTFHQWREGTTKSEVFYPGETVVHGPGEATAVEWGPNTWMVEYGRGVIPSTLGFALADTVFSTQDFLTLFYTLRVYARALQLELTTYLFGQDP

SMILES | logP [1] | Ratio Ki (Homo sapiens) | Ki (D(3) dopamine receptor) | Ki (D(2) dopamine receptor) | Ki (D(4) dopamine receptor) | Ki [2]
COc1ccccc1N1CCN(CCCCNC(=O)c2ccc(N(C)C)cc2)CC1 | 3.09 | 43 | 0.8 nM | 34.4 nM | 896 nM | 1260 nM
COc1ccccc1N1CCN(CCCCNC(=O)c2ccc(OCCF)cc2)CC1 | 3.48 | 25 | 1.1 nM | 27.1 nM | 1400 nM | 4780 nM
COc1ccccc1N1CCN(C/C=C/CNC(=O)c2cc(Br)ccc2OCCF)CC1 | 4.49 | 1 | 13.6 nM | 13.4 nM | – | –
O=C(NCCCCN1CCN(c2ccccc2OCCF)CC1)c1ccc(OCCOCCOCCF)cc1 | 2.98 | 6.1 | 5.2 nM | 31.7 nM | – | –
CN(C)c1ccc(C(=O)NC/C=C/CN2CCN(c3ccccc3OCCF)CC2)cc1 | 3.83 | 9.8 | 3.6 nM | 35.2 nM | – | –
O=C(NCCCCN1CCN(c2ccccc2OCCF)CC1)c1ccc(-c2ccsc2)cc1 | 4.67 | – | – | – | 246 nM | 20900 nM
COc1ccccc1N1CCN(CCCCNC(=O)c2ccc(CCF)cc2)CC1 | 2.94 | – | 2.4 nM | 54.5 nM | 804 nM | 3540 nM
O=C(NCCCCN1CCN(c2ccccc2OCCF)CC1)c1ccc(OCCOCCF)cc1 | 3.34 | – | 2.5 nM | 14.2 nM | – | –
O=C(NC/C=C/CN1CCN(c2ccccc2OCCF)CC1)c1ccc(OCCOCCF)cc1 | 3.41 | 3.3 | 19.6 nM | 64.8 nM | – | –
COc1ccccc1N1CCN(C/C=C/CNC(=O)c2cc(Br)cc(OC)c2OCCF)CC1 | 4.15 | 4.2 | 13.8 nM | 57.6 nM | – | –
O=C(NC/C=C/CN1CCN(c2ccccc2OCCF)CC1)c1ccc(CCF)cc1 | 3.61 | 16.1 | 1.1 nM | 17.7 nM | 890 nM | 7200 nM
COc1ccccc1N1CCN(CCCCNC(=O)c2ccc(OCCOCCF)cc2)CC1 | 3.08 | – | 6.2 nM | – | – | –
CN(C)c1ccc(C(=O)NCCCCN2CCN(c3ccccc3OCCF)CC2)cc1 | 3.75 | – | 0.65 nM | 15.1 nM | 890 nM | 1960 nM
O=C(NC/C=C/CN1CCN(c2ccccc2OCCF)CC1)c1ccc(OCCF)cc1 | 3.81 | 4.5 | 8.4 nM | 37.9 nM | – | –
COc1ccccc1N1CCN(C/C=C/CNC(=O)c2ccc(CCF)cc2)CC1 | 3.43 | 5.2 | 24.9 nM | 131 nM | – | –
COc1ccccc1N1CCN(C/C=C/CNC(=O)c2ccc(OCCF)cc2)CC1 | 3.55 | 8.9 | 6.2 nM | 55.3 nM | – | –
O=C(NCCCCN1CCN(c2ccccc2OCCF)CC1)c1ccc(CCF)cc1 | 3.68 | 3.1 | 6.9 nM | 21.4 nM | – | –
O=C(NC/C=C/CN1CCN(c2ccccc2OCCF)CC1)c1ccc(-c2ccsc2)cc1 | 4.74 | 64 | 1.1 nM | 70.5 nM | 182 nM | 7780 nM
COc1ccccc1N1CCN(C/C=C/CNC(=O)c2cc(C)ccc2OCCF)CC1 | 3.66 | 1 | 18.5 nM | 17.8 nM | – | –
O=C(NCCCCN1CCN(c2ccccc2OCCF)CC1)c1ccc(OCCF)cc1 | 3.73 | – | 0.52 nM | 15.1 nM | 990 nM | 4360 nM
COc1ccccc1N1CCN(CCCCNC(=O)c2ccc(OCCOCCOCCF)cc2)CC1 | 2.72 | 12.2 | 4.2 nM | 52 nM | 2100 nM | 4870 nM
COc1ccccc1N1CCN(C/C=C/CNC(=O)c2ccc(OCCOCCF)cc2)CC1 | 3.16 | 3.3 | 18.2 nM | 59.2 nM | – | –
COc1ccccc1N1CCN(C/C=C/CNC(=O)c2cc(I)ccc2OCCF)CC1 | 4.73 | 1.2 | 10.9 nM | 13.2 nM | – | –
